Data on 6 compounds can be found in article PMC12433486 (Redox Biology, 2025).

Each structure is given as a SMILES string. ≈ marks a conversion by molar mass, not a printed value. Positions of bridges follow the written chain, without caps; N, C: chain ends. Non-standard residues stand in square brackets, D forms with d. Residues, ends and D or L forms follow the SMILES beside them. *: point of attachment. Heptanoyl(6-Me) = CC(C)CCCCC(=O)*; Dab = NCC[C@H](N)C(=O)O

In one experiment the test system is CRPA. Nature of the experiment: MIC, broth microdilution. It counts as cell-based, Pseudomonas aeruginosa. Conditions: 24 h; for MIC, CRPA: gold complexes and antibiotics; for MIC: Pseudomonas aeruginosa, read-out: MIC, CRPA. The essentials: (§1)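 Broth microdilution per CLSI guidelines in 96-well plates with test compound, incubated at 37 °C for 24 h. Growth was read on a microplate reader.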

Experiment [1] deals with CRKP. As to the kind of experiment: MIC, broth microdilution. Type of experiment: cell-based, Klebsiella pneumonia. Conditions: 24 h; for MIC, CRKP: gold complexes and antibiotics; for MIC: Klebsiella pneumoniae, read-out: MIC, CRKP. The essentials:
as §1
On the technique in general: In broth dilution the organism is exposed to a series of concentrations in liquid medium.

Another experiment relates to CREC. Nature of the experiment: MIC, broth microdilution. Type of experiment: cell-based, Escherichia coli. The conditions noted are these: 24 h; for MIC, CREC: gold complexes and antibiotics; for MIC: Escherichia coli, read-out: MIC, CREC. The essentials: as §1
Another experiment has as its system VISA. Nature of the experiment: MIC, broth microdilution. It counts as cell-based, Staphylococcus aureus. Conditions: gold complexes and antibiotics, 24 h. The essentials:
as §1

For another experiment, the system named is CRKP (Clinical). As to the kind of experiment: MIC, broth microdilution. The conditions noted are these: 24 h; for MIC, CRKP (Clinical): gold complexes and antibiotics; for MIC: Klebsiella pneumoniae, read-out: MIC, CRKP (Clinical). Type of experiment: cell-based, Klebsiella pneumonia. The essentials:
as §1

A further experiment concerns CRAB (Clinical). Nature of the experiment: MIC, broth microdilution. Type of experiment: cell-based. The conditions noted are these: 24 h; for MIC, CRAB (Clinical): gold complexes and antibiotics; for MIC: read-out: MIC, CRAB (Clinical). The essentials: as §1
The test system of the next experiment is CREC (Clinical). As to the kind of experiment: MIC, broth microdilution. It counts as cell-based, Escherichia coli. Conditions: 24 h; for MIC, CREC (Clinical): gold complexes and antibiotics; for MIC: Escherichia coli, read-out: MIC, CREC (Clinical). The procedure, abridged: as §1
A further experiment relates to CRPA (Clinical). As to the kind of experiment: MIC, broth microdilution. Conditions: 24 h; for MIC, CRPA (Clinical): gold complexes and antibiotics; for MIC: Pseudomonas aeruginosa, read-out: MIC, CRPA (Clinical). It counts as cell-based, Pseudomonas aeruginosa. The essentials:
as §1

The next experiment has as its system cellular GR in CRKP. Nature of the experiment: Cellular GR activity assay. It counts as cell-based, Klebsiella pneumonia. The conditions noted are these: CRKP treated 4 h, GR assay kit. The essentials: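 CRKP overnight culture diluted and regrown to mid-log phase (OD600 0.6), then treated with test compound. Cellular glutathione reductase activity measured with a commercial GR activity kit.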

Experiment [2] has as its system CRKP. As to the kind of experiment: Time-killing assay. The conditions noted are these: 0-80 μM. Type of experiment: cell-based, Klebsiella pneumonia. The procedure, abridged: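 Overnight CRKP culture diluted 2000-fold and grown to OD600 0.4–0.6, then diluted to OD600 0.1 and plated in 96-well format. Test compound added at 0, 10, 20, 40 or 80 μM. Growth read hourly by microplate reader for 12 h.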

In another experiment the test system is DNA from CRKP. Nature of the experiment: DNA degradation assay. Further details: species or system Klebsiella pneumonia. The conditions noted are these: purified CRKP DNA, 30 min. The procedure, abridged: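 Genomic DNA extracted from CRKP with a kit and checked by micro-spectrophotometry and agarose gel. DNA mixed with varying concentrations of test compound on ice for 30 min, also with 10 mM H2O2 for 30 min. DNA (30 ng/μL) additionally incubated with 40 μM for 2 h on ice. Degradation read by EB-stained polyacrylamide gel electrophoresis.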

In experiment [3] the test system is CRKP. Nature of the experiment: Intracellular superoxide radical detection. Conditions: 4 h. It counts as cell-based, Klebsiella pneumonia. The essentials:
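Mid-log CRKP (OD600 0.6) loaded with DHE for 20 min at 37 °C with shaking, treated with test compound at 0, 10, 20 or 40 μM for 4 h, and washed three times in ice-cold PBS. Flow cytometry collected 100,000 cells. For HPLC, cells at OD600 0.3 took up 20 μM DHE for 20 min, were exposed to 0 or 80 μM for 4 h and washed, with synthesized 2-OH E+ as reference.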

The test system of another experiment is recombinant CRKP GR. As to the kind of experiment: Inhibition of recombinant CRKP GR. It counts as biochemical, Klebsiella pneumonia. The procedure, abridged: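 Purified CRKP GR (final 2 nM) in 50 mM Tris-HCl pH 7.5 with 2 mM EDTA was preincubated with test compound at 37 °C for 30 min. GSSG and NADPH were then added, with A340 read at 10 s and after 5 min at 37 °C. Ki came from varying GSSG 0–5 mM and compound 0–20 μM under a competitive model. Reversibility: 30 min RT exposure, then NAP-5 desalting (1 mM GSSG, 300 μM NADPH) or 4 °C, 4 h dialysis (15,000 Da cutoff).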

Experiment [4] concerns CRKP. Nature of the experiment: Cell membrane integrity. Type of experiment: cell-based, Klebsiella pneumonia. The conditions noted are these: 0-40 μM, 4 h, vs control. The essentials: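 Membrane integrity read from PI uptake: CRKP exposed to test compound at 0, 10, 20 or 40 μM, then analysed by single-parameter flow cytometry collecting 100,000 cells per sample.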
The subject of a further experiment is recombinant CRKP TrxR. As to the kind of experiment: Inhibition of recombinant CRKP TrxR. Type of experiment: biochemical, Klebsiella pneumonia. Conditions: read-out: IC50, recombinant CRKP TrxR; DTNB reduction assay. The essentials: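 TrxR activity read by DTNB reduction assay (NADPH plus DTNB, A412 change over 5 min at 37 °C). Ki came from varying DTNB 0–2 mM and test compound 0–40 μM, fitted to a competitive inhibition model. Reversibility: NADPH-prereduced enzyme (100 μM, 10 min) was treated with 30 μM compound for 30 min, then NAP-5 desalted. Alternatively, after 30 min RT exposure, enzyme was dialysed 4 h at 4 °C (15,000 Da cutoff).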

In another experiment the test system is cellular TrxR in CRKP. As to the kind of experiment: Cellular TrxR activity assay. It counts as cell-based, Klebsiella pneumonia. The conditions noted are these: read-out: IC50, cellular TrxR; CRKP treated 4 h, TrxR assay kit. The procedure, abridged:
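Overnight CRKP culture diluted and regrown to mid-log phase (OD600 0.6). Suspensions exposed to test compound at 0, 2.5, 5, 10 or 20 μM for 4 h. Cellular TrxR activity measured with a commercial TrxR activity kit.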

Experiment [5] deals with CRKP. Nature of the experiment: Checkerboard microdilution assay. It counts as cell-based, Klebsiella pneumonia. The conditions noted are these: for MIC of antibiotic: antibiotic alone; for FIC index (Au10): antibiotic in combination with Au10, CRKP; for FIC index (Au17): antibiotic in combination with Au17, CRKP; for FIC index (Auranofin): antibiotic in combination with auranofin. The procedure, abridged: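 Checkerboard: overnight cultures diluted 1000-fold, regrown to mid-log phase (OD600 0.6), diluted per CLSI and seeded in 96-well plates. Varying concentrations of gold test compound combined with varying antibiotic concentrations. Incubated 37 °C for 24 h, growth read at OD600. FICI calculated by a previously described method.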

The test system of experiment [6] is CRKP. As to the kind of experiment: Murine peritonitis infection model. Conditions: six mice per group, treated 1 h after i.p. CRKP. Type of experiment: in vivo, BALB/c mice. The procedure, abridged: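 Female BALB/c mice (18–20 g) randomized, six per group, and given 200 μL CRKP suspension i.p. Treatment began 1 h after infection: saline/PBS control, comparator antibiotic or test compound. Survival recorded over 48 h.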

Consider `COc1ccc2ccc([O-])c(C=NC3CCCCC3N=Cc3cc(F)ccc3[O-])c2c1.F[P-](F)(F)(F)(F)F.[Au+3]` [Au4, [1-((E)-(((1S,2R)-2-(((E)-5-fluoro-2-hydroxybenzylidene)amino)cyclohexyl)imino)methyl)-7-methoxynaphthalen-2-ol] Au(III) hexafluorophosphate], for which the “MIC, CRPA” value in the experiment on CRPA is over 20 µM. In addition, in the experiment with CRKP [1], the “MIC, CRKP” value amounted to 10 µM. Further, the “MIC, CREC” value with CREC came out at 20 µM. For the same compound, the “MIC, VISA” value with VISA is over 20 µM. Further, the “MIC, CRKP (Clinical)” value against CRKP (Clinical) worked out at 10 µM. In the experiment on CRAB (Clinical), the “MIC, CRAB (Clinical)” value was over 20 µM. Also, in the experiment on CREC (Clinical), the “MIC, CREC (Clinical)” value amounted to 20 µM. In addition, the “MIC, CRPA (Clinical)” value against CRPA (Clinical) is over 20 µM.

In the case of `CC(=O)OC[C@H]1O[C@@H]([S-])[C@H](OC(C)=O)[C@@H](OC(C)=O)[C@@H]1OC(C)=O.CCP(CC)CC.[Au+]` [Auranofin], the “MIC, CRPA” value in the experiment on CRPA is over 20 µM. Besides, the “MIC, CRKP” value in the experiment on CRKP [1] is over 20 µM. Also, the “IC50, cellular GR” value in the experiment with cellular GR in CRKP is on record as “did not show any inhibitory effects”. In addition, in the experiment on CRKP [2], the “bacterial growth over 12 h” value is listed as “only a marginal inhibitory effect”. The “DNA degradation (gel electrophoresis)” value in the experiment on DNA from CRKP is “did not demonstrate DNA degradation effect”. Besides, the “2-OH E+ formation (HPLC)” value in the experiment with CRKP [3] (80 μM) is “no detectable 2-OH E^+”. Also, in the experiment on CRKP [3] (10, 20, 40 μM, vs control), the “intracellular ROS (superoxide, DHE probe)” value is “did not induce ROS generation”. In addition, the “inhibition of recombinant GR at 40 μM” value in the experiment on recombinant CRKP GR is “did not exhibit inhibitory effects”. For the same compound, the “MIC, CREC” value in the experiment with CREC was over 20 µM. Besides, in the experiment on VISA, the “MIC, VISA” value was 0.5 µM. Besides, the “PI red fluorescence intensity (membrane integrity)” value with CRKP [4] is given as “did not show a significant difference”. Moreover, in the experiment with CRKP (Clinical), the “MIC, CRKP (Clinical)” value was over 20 µM. Moreover, the results for the IC50 in the experiment with recombinant CRKP TrxR and in the experiment on cellular TrxR in CRKP were 27.2 µM and 11.6 µM, respectively. The “MIC, CRAB (Clinical)” value with CRAB (Clinical) was 20 µM. Besides, the “MIC, CREC (Clinical)” value against CREC (Clinical) was over 20 µM. Also, the “interaction with cefepime or meropenem” value in the experiment on CRKP [5] (checkerboard, CRKP) was “did not exhibit any synergistic interaction”. Further, the “MIC, CRPA (Clinical)” value in the experiment with CRPA (Clinical) is over 20 µM.

For `CO/N=C(\C(=O)N[C@@H]1C(=O)N2C(C(=O)[O-])=C(C[N+]3(C)CCCC3)CS[C@H]12)c1csc(N)n1` [Cefepime], the “MIC of antibiotic in the presence of Au10” value in the experiment on CRKP [5] (Au10 2 μM, CRKP) came out at 5 µM. In addition, in the experiment with CRKP [5] (CRKP), the MIC of antibiotic is 20 µM and the “FIC index (Auranofin)” value is 0.525. In addition, in the experiment on CRKP [5], the “FIC index (Au10)” value came to 0.45 and the “FIC index (Au17)” value is reported as 0.70.

For `CC(C)CCCCC(=O)N[C@@H](CCN)C(=O)N[C@H](C(=O)N[C@@H](CCN)C(=O)N[C@H]1CCNC(=O)[C@H]([C@@H](C)O)NC(=O)[C@H](CCN)NC(=O)[C@H](CCN)NC(=O)[C@H](CC(C)C)NC(=O)[C@@H](CC(C)C)NC(=O)[C@H](CCN)NC1=O)[C@@H](C)O` [Colistin B] ({Heptanoyl(6-Me)}-[Dab]T[Dab][Dab][Dab][dL]L[Dab][Dab]T; lactam 4-C), the MIC was 3 µM (≈ 3.47 µg/mL) in the experiment on CRPA; 50 µM (≈ 57.8 µg/mL) with CRKP [1]; 1 µM (≈ 1.16 µg/mL) with CREC; 100 µM (≈ 116 µg/mL) in the experiment on CRKP (Clinical); 3 µM (≈ 3.47 µg/mL) with CRAB (Clinical); 1 µM (≈ 1.16 µg/mL) in the experiment with CREC (Clinical). Moreover, in the experiment on CRPA (Clinical), the MIC was 3 µM (≈ 3.47 µg/mL). For the same compound, in the experiment with CRKP [6], the “mice surviving more than 24 h” value was “no mice”.

Turning to `C[C@@H](O)[C@H]1C(=O)N2C(C(=O)O)=C(SCCN=CN)C[C@H]12` [Imipenem], the MIC was 200 µM (≈ 59.9 µg/mL) in the experiment on CRPA; 200 µM (≈ 59.9 µg/mL) in the experiment with CRKP [1]; 50 µM (≈ 15 µg/mL) in the experiment on CREC; 100 µM (≈ 29.9 µg/mL) in the experiment with CRKP (Clinical); 200 µM (≈ 59.9 µg/mL) in the experiment with CRAB (Clinical); 100 µM (≈ 29.9 µg/mL) with CREC (Clinical). The MIC in the experiment with CRPA (Clinical) was determined as 100 µM (≈ 29.9 µg/mL).

Turning to `C[C@@H](O)[C@H]1C(=O)N2C(C(=O)O)=C(S[C@@H]3CN[C@H](C(=O)N(C)C)C3)[C@H](C)[C@H]12` [Meropenem], in the experiment on CRKP [5] (CRKP), the MIC of antibiotic is 40 µM and the “FIC index (Auranofin)” value was 0.625. Also, in the experiment on CRKP [5], the “FIC index (Au10)” value is on record as 0.35 and the “FIC index (Au17)” value worked out at 0.45.

What is called IC50 is the concentration that gives 50% inhibition. By MIC is commonly meant the least concentration at which growth counts as inhibited.
